pIC50, pKi: −log10 of the molar value. Activity calls are given as the source filed them. The rule behind the calls is not given here.
Experiments:
[1] = target: Neutrophil collagenase (Homo sapiens) (UniProt P22894); test: Inhibition of MMP8 (unknown origin) preincubated for 1 hr followed by (QF)-24 substrate addition measured at 1 min time interval for 1 hr by fluorescence assay
How it was run: (§1)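 MMPs were activated with 1 mM 4-aminophenylmercuric acetate (50 mM HEPES, 150 mM NaCl, 5 mM CaCl2, pH 7.0, 1 h, rt). 1 μM QF24 was added at 37 °C and read at 320/405 nm every minute for 1 h. IC50 from a four-parameter Hill fit; three independent experiments.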

[2] = target: T1, Matrilysin (Homo sapiens) (UniProt P09237); test: Inhibition of MMP7 (unknown origin) preincubated for 1 hr followed by (QF)-24 substrate addition measured at 1 min time interval for 1 hr by fluorescence assay; how it was run: as §1
T1 sequence (whole entry): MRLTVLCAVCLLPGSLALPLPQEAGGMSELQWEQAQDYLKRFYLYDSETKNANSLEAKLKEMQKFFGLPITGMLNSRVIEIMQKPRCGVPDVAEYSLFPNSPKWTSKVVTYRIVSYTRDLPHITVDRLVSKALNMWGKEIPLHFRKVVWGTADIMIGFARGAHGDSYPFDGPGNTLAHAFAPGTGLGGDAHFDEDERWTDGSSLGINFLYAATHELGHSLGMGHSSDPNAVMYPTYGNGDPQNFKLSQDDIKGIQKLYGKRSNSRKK

[3] = Inhibition of Plasmodium falciparum C-terminal His6-tagged M17 aminopeptidase (85 to 605 residues) expressed in Escherichia coli BL21(DE3) preincubated for 20 mins followed by L-leucine-7-amido-4-methylcoumarin addition by Morrison equation analysis
How it was run: (§2)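 Recombinant enzymes (Ni-NTA then size exclusion) were preincubated 20 min with inhibitor in 100 mM Tris-HCl pH 8.0, with 2 mM CoCl2 for Pf-M17 and 1 mM for Pv-M17. Leu-AMC substrate: 20 μM (Pf-M1), 40 μM (Pv-M1), 10 μM (both M17). Read at 37 °C, 355/460 nm, to steady-state velocity. Ki from a Morrison tight-binding fit; biological triplicate from three protein preparations.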

[4] = Inhibition of Plasmodium vivax C-terminal His6-tagged M17 aminopeptidase (203 to 621 residues) expressed in Escherichia coli BL21(DE3) preincubated for 20 mins followed by L-leucine-7-amido-4-methylcoumarin addition by Morrison equation analysis; how it was run: as §2
[5] = Inhibition of Plasmodium falciparum C-terminal His6-tagged M1 aminopeptidase (195 to 1085 residues) expressed in Escherichia coli BL21(DE3) preincubated for 20 mins followed by L-leucine-7-amido-4-methylcoumarin addition by Morrison equation analysis; how it was run: as §2
[6] = Inhibition of Plasmodium vivax C-terminal His6-tagged M1 aminopeptidase (195 to 1097 residues) expressed in Escherichia coli BL21(DE3) preincubated for 20 mins followed by L-leucine-7-amido-4-methylcoumarin addition by Morrison equation analysis; how it was run: as §2
[7] = Selectivity ratio of Ki for Plasmodium falciparum C-terminal His6-tagged M1 aminopeptidase (195 to 1085 residues) expressed in Escherichia coli BL21(DE3) to Ki for Plasmodium vivax C-terminal His6-tagged M1 aminopeptidase (195 to 1097 residues) expressed in Escherichia coli BL21(DE3)
[8] = Selectivity index, ratio of CC50 for HEK293 cells to IC50 for Plasmodium falciparum 3D7; assay type: toxicity; details: human, read-out: Ratio CC50/IC50
[9] = tested on: Plasmodium falciparum; test: Antimalarial activity against Plasmodium falciparum Dd2 after 72 hrs by DAPI staining-based confocal imaging analysis; assay type: functional, organism-based; details: for pIC50: Plasmodium falciparum, Dd2, 72 h, read-out: IC50
How it was run: (§3)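 Exposed to a 16-point dose series (40 μM to 0.4 nM final, 0.4% DMSO) for 72 h at 37 °C in 90% N2/5% CO2/5% O2. DAPI-stained and imaged confocally. Two biological replicates, each with two technical repeats.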

[10] = Cytotoxicity against HEK293 cells after 72 hrs by resazurin dye based assay; assay type: cell-based; details: human
How it was run: (§4)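 HEK293 cells kept in DMEM with 10% FBS. Exposed to compounds for 72 h at 37 °C, 5% CO2, using the same dilution scheme as the parasite assay (top 40 μM). Medium then replaced with 44 μM resazurin, and fluorescence (530/595 nm) read after 5–6 h.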

[11] = Growth inhibition of HEK293 cells at 10 uM after 72 hrs by resazurin dye based assay relative to control; assay type: cell-based; details: human, read-out: GI; how it was run: as §4
[12] = tested on: Plasmodium falciparum; test: Antimalarial activity against Plasmodium falciparum 3D7 after 72 hrs by DAPI staining-based confocal imaging analysis; assay type: functional, organism-based; details: 3D7, 72 h; how it was run: as §3
[13] = Growth inhibition of HEK293 cells at 40 uM after 72 hrs by resazurin dye based assay relative to control; assay type: cell-based; details: human, read-out: GI; how it was run: as §4
[14] = target: Matrix metalloproteinase-9 (Homo sapiens, UniProt P14780); test: Inhibition of MMP9 (unknown origin) preincubated for 1 hr followed by (QF)-24 substrate addition measured at 1 min time interval for 1 hr by fluorescence assay
[15] = target: 72 kDa type IV collagenase (Homo sapiens, UniProt P08253); test: Inhibition of MMP2 (unknown origin) preincubated for 1 hr followed by (QF)-24 substrate addition measured at 1 min time interval for 1 hr by fluorescence assay
[16] = tested on: Plasmodium falciparum; details: 2 mM
[17] = tested on: Plasmodium falciparum; test: Reversible inhibition of Plasmodium falciparum C-terminal His6-tagged M17 aminopeptidase (85 to 605 residues) expressed in Escherichia coli BL21(DE3) assessed as enzyme activity recovery at 150 uM preincubated followed by compound washout for 5 hrs and subsequent L-leucine-7-amido-4-methylcoumarin substrate addition by fluorescence assay
How it was run: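 Pf-M17 (20 μM) was incubated overnight at 4 °C with 150 μM compound, 150 μM bestatin, 2 mM EDTA, or buffer (50 mM HEPES pH 8, 300 mM NaCl). It was then washed by repeated 10-fold concentration/dilution for up to 7 h, incubated 10 min in 1 mM MnCl2, 100 mM Tris pH 8.0, given 25 μM Leu-AMC (final), and fluorescence followed for 30 min.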

Neutrophil collagenase (Homo sapiens), sequence (P22894 101-467 limits assumed): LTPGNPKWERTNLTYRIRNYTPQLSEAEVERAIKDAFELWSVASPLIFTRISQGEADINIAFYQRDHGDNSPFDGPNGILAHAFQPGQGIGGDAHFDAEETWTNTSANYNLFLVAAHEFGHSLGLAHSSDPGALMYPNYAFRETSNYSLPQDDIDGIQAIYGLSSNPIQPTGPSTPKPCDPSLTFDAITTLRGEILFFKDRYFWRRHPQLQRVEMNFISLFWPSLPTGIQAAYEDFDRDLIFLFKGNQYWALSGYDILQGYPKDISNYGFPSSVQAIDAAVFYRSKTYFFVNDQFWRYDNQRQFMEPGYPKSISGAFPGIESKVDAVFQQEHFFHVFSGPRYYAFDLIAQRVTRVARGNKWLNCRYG
72 kDa type IV collagenase, sequence (P08253 whole entry): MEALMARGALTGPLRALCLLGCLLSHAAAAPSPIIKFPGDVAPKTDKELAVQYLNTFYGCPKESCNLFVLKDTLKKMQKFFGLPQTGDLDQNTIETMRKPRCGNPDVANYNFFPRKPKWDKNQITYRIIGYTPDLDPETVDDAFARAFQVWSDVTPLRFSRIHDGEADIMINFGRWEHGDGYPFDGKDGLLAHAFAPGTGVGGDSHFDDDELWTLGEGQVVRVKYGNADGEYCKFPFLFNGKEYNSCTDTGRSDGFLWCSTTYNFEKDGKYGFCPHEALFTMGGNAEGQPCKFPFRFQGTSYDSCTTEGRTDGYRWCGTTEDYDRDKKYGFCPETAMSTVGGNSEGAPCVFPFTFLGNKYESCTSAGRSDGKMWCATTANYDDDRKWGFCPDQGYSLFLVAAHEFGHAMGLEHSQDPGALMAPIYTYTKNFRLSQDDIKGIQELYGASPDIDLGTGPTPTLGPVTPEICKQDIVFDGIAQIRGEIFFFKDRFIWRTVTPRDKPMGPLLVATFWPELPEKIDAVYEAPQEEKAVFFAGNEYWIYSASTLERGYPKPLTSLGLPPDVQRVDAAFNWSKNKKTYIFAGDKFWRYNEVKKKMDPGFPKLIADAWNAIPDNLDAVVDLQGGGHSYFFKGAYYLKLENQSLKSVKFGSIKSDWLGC
Matrix metalloproteinase-9, sequence (P14780 whole entry): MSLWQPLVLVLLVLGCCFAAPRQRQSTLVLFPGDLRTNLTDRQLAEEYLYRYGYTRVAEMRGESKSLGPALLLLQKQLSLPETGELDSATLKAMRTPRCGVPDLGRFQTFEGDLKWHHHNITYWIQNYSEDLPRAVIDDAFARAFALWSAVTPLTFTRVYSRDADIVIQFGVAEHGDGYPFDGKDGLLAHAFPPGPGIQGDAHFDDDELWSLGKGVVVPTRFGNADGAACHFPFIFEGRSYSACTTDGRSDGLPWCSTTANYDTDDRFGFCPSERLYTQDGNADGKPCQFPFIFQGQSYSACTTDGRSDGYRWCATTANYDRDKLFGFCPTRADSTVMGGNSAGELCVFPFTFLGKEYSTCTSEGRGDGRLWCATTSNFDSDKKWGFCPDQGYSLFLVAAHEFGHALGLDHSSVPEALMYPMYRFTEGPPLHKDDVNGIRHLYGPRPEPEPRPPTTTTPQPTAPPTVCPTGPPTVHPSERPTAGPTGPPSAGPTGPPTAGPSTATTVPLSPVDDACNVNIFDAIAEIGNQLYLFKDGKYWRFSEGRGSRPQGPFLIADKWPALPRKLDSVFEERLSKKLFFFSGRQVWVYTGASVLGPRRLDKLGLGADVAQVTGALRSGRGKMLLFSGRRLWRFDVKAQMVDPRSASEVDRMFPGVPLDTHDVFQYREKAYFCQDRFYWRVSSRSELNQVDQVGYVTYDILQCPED

SMILES | pKi [3] | pKi [4] | pKi [5] | pKi [6] | Ratio Ki [7] | pIC50 [9] | inhibition at 72 h, 10 µM [11] [%] | pIC50 [12] | inhibition at 72 h, 40 µM [13] [%] | further results
CNC(=O)[C@@H](NC(=O)[C@H](CC(C)C)[C@H](O)C(=O)NO)C(C)(C)C | – | – | – | – | – | – | – | – | – | inhibition [1]: Active; inhibition [2]: Active
O=C(NC(C(=O)NO)c1ccc(-c2cc(F)c(F)c(F)c2)cc1)C1CCCC1 (configuration not stated) | 6.52 | 6.47 | 6.55 | 7.88 | 10 | – | – | – | – | –
COc1ccc(C[C@H](N)C(=O)N[C@H]2[C@@H](O)[C@H](n3cnc4c(N(C)C)ncnc43)O[C@@H]2CO)cc1 [PUROMYCIN] | – | – | – | – | – | 6.97 | 105 | 6.96 | 105 | selectivity ratio [8]: 4.5; CC50 at 72 h [10]: 500 nM
O=C(NO)[C@@H](NC(=O)[C@@H](F)C(F)(F)F)c1ccc(-c2cc(F)c(F)c(F)c2)cc1 (racemic) | 5.66 | 5.91 | 5.83 | 6.68 | 10 | – | – | – | – | –
O=C(CC1CC1)NC(C(=O)NO)c1ccc(-c2cc(F)c(F)c(F)c2)cc1 (configuration not stated) | 6.57 | 6.52 | 6.69 | 7.75 | 10 | 6.96 | 6.4 | 6.87 | 37.6 | –
CC(C)C[C@@H](C(=O)N[C@H](C(=O)OC1CCCC1)c1ccccc1)C(O)C(=O)NO (some centres not stated) | – | – | – | – | – | – | – | – | – | inhibition [1]: Active; inhibition [2]: Active; pIC50 [14]: 5.82; pIC50 [15]: 6.72
O=C(CC1CCCCC1)NC(C(=O)NO)c1ccc(-c2cc(F)c(F)c(F)c2)cc1 (configuration not stated) | 6.54 | 6.83 | 6.09 | 7.88 | 10 | – | – | – | – | –
CC(C)(C)C(=O)NC(C(=O)NO)c1ccc(-c2cc(F)c(F)c(F)c2)cc1 (configuration not stated) | 6.83 | 7.13 | 6.48 | 7.85 | 10 | 7.09 | 1.1 | 7.08 | 80.7 | selectivity ratio [8]: ≥ 241; CC50 at 72 h [10]: ≥ 20000 nM
O=C(CC1CC2CCC1C2)NC(C(=O)NO)c1ccc(-c2cc(F)c(F)c(F)c2)cc1 (configuration not stated) | 6.90 | 7.03 | 6.87 | 7.90 | 10 | 6.92 | 0.6 | 6.66 | 19.7 | –
COc1ccc2nc3cc(Cl)ccc3c(Nc3cc(CN4CCCC4)c(O)c(CN4CCCC4)c3)c2n1 [PYRONARIDINE] | – | – | – | – | – | 8.10 | 102 | 8.15 | 95.6 | selectivity ratio [8]: 507; CC50 at 72 h [10]: 3550 nM
O=C(N[C@@H](C(=O)NO)c1ccc(-c2cc(F)c(F)c(F)c2)cc1)[C@@H](F)C(F)(F)F (racemic) | 6.09 | 6.42 | 6.59 | 7.95 | 10 | – | – | – | – | –
C[C@H]1[C@H](OC(=O)CCC(=O)O)O[C@@H]2O[C@@]3(C)CC[C@H]4[C@H](C)CC[C@@H]1[C@@]24OO3 [ARTESUNATE] | – | – | – | – | – | 9.00 | 42.3 | 8.80 | – | –
CCN(CC)CCCC(C)Nc1ccnc2cc(Cl)ccc12 (configuration not stated) [CHLOROQUINE] | – | – | – | – | – | – | 17.3 | – | 57 | CC50 at 72 h [10]: ≥ 20000 nM
O=C(NC(C(=O)NO)c1ccc(-c2cc(F)c(F)c(F)c2)cc1)C1CC1 (configuration not stated) | 6.31 | 6.24 | 6.27 | 7.04 | 10 | – | – | – | – | –
O=C(NC(C(=O)NO)c1ccc(-c2cc(F)c(F)c(F)c2)cc1)C1CCC1 (configuration not stated) | 6.73 | 6.43 | 6.63 | 7.53 | 10 | 6.92 | 6 | 6.90 | 48.2 | selectivity ratio [8]: ≥ 158
O=C(O)CN(CCN(CC(=O)O)CC(=O)O)CC(=O)O | – | – | – | – | – | – | – | – | – | inhibition [16]: Active
O=C(CC1CCCC1)NC(C(=O)NO)c1ccc(-c2cc(F)c(F)c(F)c2)cc1 (configuration not stated) | 6.86 | 6.68 | 6.67 | 8.12 | 28.5 | 6.90 | 3.1 | 6.77 | -1 | –
C[C@H]1[C@@H](O)O[C@@H]2O[C@@]3(C)CC[C@H]4[C@H](C)CC[C@@H]1[C@@]24OO3 [ARTENIMOL] | – | – | – | – | – | 9.40 | 31 | 9.30 | – | –
CCC(=O)NC(C(=O)NO)c1ccc(-c2cc(F)c(F)c(F)c2)cc1 (configuration not stated) | 6.80 | 6.97 | 6.04 | 7.18 | 10 | – | – | – | – | –
O=C(CC1CCC1)NC(C(=O)NO)c1ccc(-c2cc(F)c(F)c(F)c2)cc1 (configuration not stated) | 6.51 | 7.12 | 6.75 | 8.55 | 62.1 | 7.53 | 6.3 | 7.26 | 5.6 | –
O=C(NO)C(NC(=O)C(F)(F)C(F)(F)F)c1ccc(-c2cc(F)c(F)c(F)c2)cc1 (configuration not stated) | 6.70 | 7.01 | 6.09 | 7.05 | 10 | – | – | – | – | –
O=C(NC(C(=O)NO)c1ccc(-c2cc(F)c(F)c(F)c2)cc1)C1CCOCC1 (configuration not stated) | 6.54 | 6.31 | 6.37 | 6.80 | 10 | – | – | – | – | –
CCc1nc(N)nc(N)c1-c1ccc(Cl)cc1 [PYRIMETHAMINE] | – | – | – | – | – | – | 34.4 | 8.29 | 53.7 | selectivity ratio [8]: ≥ 1960; IC50 [9]: Not Active; CC50 at 72 h [10]: ≥ 20000 nM
O=C(NC(C(=O)NO)c1ccc(-c2cc(F)c(F)c(F)c2)cc1)C1CCCCC1 (configuration not stated) | 6.71 | 6.75 | 6.09 | 7.42 | 10 | – | – | – | – | –
O=C(CC(F)(F)F)NC(C(=O)NO)c1ccc(-c2cc(F)c(F)c(F)c2)cc1 (configuration not stated) | 6.00 | 5.98 | 6.27 | 6.83 | 10 | – | – | – | – | –
CC(C)C[C@H](NC(=O)[C@@H](O)[C@H](N)Cc1ccccc1)C(=O)O | – | – | – | – | – | – | – | – | – | inhibition [17]: Active
CC(C)C(=O)NC(C(=O)NO)c1ccc(-c2cc(F)c(F)c(F)c2)cc1 (configuration not stated) | 6.37 | 6.49 | 6.38 | 7.41 | 10 | – | – | – | – | –

From ChEMBL document CHEMBL4371057, “Hydroxamic Acid Inhibitors Provide Cross-Species Inhibition of Plasmodium M1 and M17 Aminopeptidases” (J Med Chem, 2019)
